# ChEMBL document CHEMBL4414566, “Cytotoxicity and Anti-inflammatory Properties of Apigenin-Derived Isolaxifolin” (J Nat Prod, 2019)
# Columns and labels:
# Format in all cases: functional
# [1] = tested on: LNCaP; assay: Antiproliferative activity against human LNCAP cells assessed as cell viability at >30.9 uM incubated for 48 hrs by methylene blue assay relative to control
# Procedure, shortened: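 MDA-MB-231, MCF-7, HepG2 and LNCaP cells were grown in DMEM; HCT-116 and LO-2 in RPMI-1640; all with 10% FBS at 37 °C, 5% CO2. Cells seeded at 1.5 × 10^5 cells/mL and incubated overnight (~12 h), then exposed to 6.2–30.9 μM or 23.1–185.0 μM (final DMSO <0.1%) for 48 h. Read by methylene blue staining; viability = Abs treated/Abs untreated × 100%, triplicate.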
# [2] = tested on: MDA-MB-231; assay: Induction of apoptosis in human MDA-MB-231 cells assessed as viable cells at 8.6 uM incubated for 48 hrs by annexin V-FITC/PI based flow cytometric analysis (Rvb= 96.21%); settings: MDA-MB-231, 48 h, read-out: Activity
# [3] = tested on: MDA-MB-231; assay: Induction of apoptosis in human MDA-MB-231 cells assessed as necrotic cells at 17.3 uM incubated for 48 hrs by annexin V-FITC/PI based flow cytometric analysis (Rvb= 0.74%)
structure (smiles),measurement,setting,value
CC(C)=CCc1c2c(c(O)c3c(=O)cc(-c4ccc(O)cc4)oc13)C=CC(C)(C)O2 [LAXIFOLIN],Activity,[1],20%
same,viability at 8.6 µM,[2],88.3%
same,Activity,[3],5.57%
